What all share (assay type): functional
Test [1] has as its system Rattus norvegicus. In words: Antiallergic activity against passive cutaneous anaphylaxis (PCA) in male Sprague-Dawley rats after 1.0 mg/kg oral administration. Put shortly:
(§1)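 IgE antiserum raised in male Sprague-Dawley rats (ca. 200 g) by immunization with Ascaris suum extract (2 then 0.2 mg protein), bled 2 weeks after the second dose. Recipients got 0.05 mL diluted antiserum intracutaneously on the back. Blued area (product of two diameters) was read at 30 min.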

Test [2] deals with Rattus norvegicus. Put plainly: Inhibition of passive cutaneous anaphylaxis in male Sprague-Dawley rats following 0.3 mg/kg p.o. administration; Not significant. Conditions: route oral. The method, boiled down: as §1
Test [3] deals with Rattus norvegicus. Put plainly: Inhibition of passive cutaneous anaphylaxis in male Sprague-Dawley rats following 1 mg/kg p.o. administration; Not significant. Conditions: route oral. The method, boiled down: as §1
For test [4], the system named is Rattus norvegicus. In words: Antiallergic activity against passive cutaneous anaphylaxis (PCA) in male Sprague-Dawley rats after 3.0 mg/kg oral administration. Put shortly: as §1
Test [5] has as its system Rattus norvegicus. In words: Inhibition of passive cutaneous anaphylaxis in male Sprague-Dawley rats following 10 mg/kg p.o. administration. The settings on record: route oral. Put shortly: as §1
Test [6] relates to Rattus norvegicus. Put plainly: Antiallergic activity against passive cutaneous anaphylaxis (PCA) in male Sprague-Dawley rats after 3.0 mg/kg oral administration;not statistically significant. Put shortly:
as §1

The inhibition in vivo is the percentage by which the read-out fell short of the control. A low value points to a response near the control. With `CNc1ccc(-c2cc(C)cc(C(=O)Nc3nn[nH]n3)n2)cc1`, the inhibition in vivo at 1 mg/kg in test [1] is 89%. Further, testing at 0.3 mg/kg in test [2] gave an inhibition in vivo of 36%.
Compound `COc1ccc(-c2cccc(C(=O)Nc3nn[nH]n3)n2)cc1` displayed an inhibition in vivo at 1 mg/kg in test [3] of 12%. Also, the inhibition in vivo at 3 mg/kg in test [4] came out at 36%. For the same compound, the inhibition in vivo at 0.3 mg/kg in test [2] turned out to be 4%.
The compound `CC(C)c1ccc(-c2cc(Cl)cc(C(=O)Nc3nn[nH]n3)n2)cc1` gave an inhibition in vivo at 1 mg/kg in test [3] of 14%. Besides, 3 mg/kg produced 68% inhibition in vivo in test [4]. Further, the inhibition in vivo at 10 mg/kg in test [5] is 90%.
`CCCOc1cc(C(=O)Nc2nn[nH]n2)nc(-c2ccc(N)cc2)c1` displayed an inhibition in vivo at 1 mg/kg in test [1] of 64%. Testing at 3 mg/kg in test [4] gave an inhibition in vivo of 68%. In test [2], this compound returned an inhibition in vivo at 0.3 mg/kg of 7%.
Consider `CNc1ccc(-c2cc(OC)cc(C(=O)Nc3nn[nH]n3)n2)cc1`, for which the inhibition in vivo at 1 mg/kg in test [3] came out at 35%. In test [4], the inhibition in vivo at 3 mg/kg was found to be 79%.
The compound `CCCc1cc(C(=O)Nc2nn[nH]n2)nc(-c2ccc(C)cc2)c1` showed an inhibition in vivo at 3 mg/kg in test [4] of 50%. In addition, at 10 mg/kg the inhibition in vivo in test [5] was 84%.
Turning to `CC(C)c1cc(C(=O)Nc2nn[nH]n2)nc(-c2ccc(N)cc2)c1`, in test [3], the inhibition in vivo at 1 mg/kg is 29%. In test [6], this compound registered an inhibition in vivo at 3 mg/kg of 43%. The compound also displayed an inhibition in vivo at 0.3 mg/kg in test [2] of 22%.
Take `CCCCc1ccc(-c2cc(CC)cc(C(=O)Nc3nn[nH]n3)n2)cc1`: in test [3], the inhibition in vivo at 1 mg/kg was found to be 20%. In addition, testing at 3 mg/kg in test [4] gave an inhibition in vivo of 70%.
Consider `CCOc1cc(C(=O)Nc2nn[nH]n2)nc(-c2ccc(N)cc2)c1`, for which the inhibition in vivo at 1 mg/kg in test [1] came out at 52%. Testing at 3 mg/kg in test [4] gave an inhibition in vivo of 62%. In test [2], this compound registered an inhibition in vivo at 0.3 mg/kg of 19%.
As to `COc1cc(C(=O)Nc2nn[nH]n2)nc(-c2ccc(Cl)cc2)c1`, in test [1], the inhibition in vivo at 1 mg/kg was 0%. This compound also displayed an inhibition in vivo at 3 mg/kg in test [6] of 12%. Also, testing at 10 mg/kg in test [5] gave an inhibition in vivo of 55%.
In the case of `COc1ccc(-c2cc(Cl)cc(C(=O)Nc3nn[nH]n3)n2)cc1OC`, in test [3], at 1 mg/kg the inhibition in vivo was 15%. The compound further gave an inhibition in vivo at 3 mg/kg in test [6] of 30%.
As for `CCCCc1ccc(-c2cc(Cl)cc(C(=O)Nc3nn[nH]n3)n2)cc1`, testing at 1 mg/kg in test [1] gave an inhibition in vivo of 0%. Also, the inhibition in vivo at 3 mg/kg in test [4] was 83%.
`CNc1ccc(-c2cccc(C(=O)Nc3nn[nH]n3)n2)cc1` showed an inhibition in vivo at 1 mg/kg in test [3] of 71%. Besides, the inhibition in vivo at 3 mg/kg in test [6] was 83%. In test [2], this compound showed an inhibition in vivo at 0.3 mg/kg of 29%.
In the case of `Cc1ccc(-c2cccc(C(=O)Nc3nn[nH]n3)n2)cc1C`, in test [6], the inhibition in vivo at 3 mg/kg came out at 28%. The compound also gave an inhibition in vivo at 10 mg/kg in test [5] of 39%.
Take `COc1cc(C(=O)Nc2nn[nH]n2)nc(-c2ccccc2)c1`: in test [1], the inhibition in vivo at 1 mg/kg came out at 62%. Besides, in test [4], the inhibition in vivo at 3 mg/kg worked out at 97%. Also, the inhibition in vivo at 10 mg/kg in test [5] amounted to 100%.
In test [3], `CCCCc1cc(C(=O)Nc2nn[nH]n2)nc(-c2ccc(CC)cc2)c1` showed an inhibition in vivo at 1 mg/kg of 19%. Besides, the inhibition in vivo at 3 mg/kg in test [6] came to 25%.
In turn, `COc1cc(C(=O)Nc2nn[nH]n2)nc(-c2ccc(C)c(C)c2)c1` showed an inhibition in vivo at 1 mg/kg in test [3] of 21%. The same compound came in with an inhibition in vivo at 3 mg/kg in test [4] of 82%.
For `Cc1cc(C(=O)Nc2nn[nH]n2)nc(-c2ccccc2)c1`, the inhibition in vivo at 1 mg/kg in test [3] amounted to 23%. Also, the inhibition in vivo at 3 mg/kg in test [4] amounted to 50%. For the same compound, at 10 mg/kg the inhibition in vivo in test [5] was 88%.
`Cc1ccc(-c2cc(Cl)cc(C(=O)Nc3nn[nH]n3)n2)cc1` yielded an inhibition in vivo at 1 mg/kg in test [1] of 86%. The same compound showed an inhibition in vivo at 0.3 mg/kg in test [2] of 10%.
`CCCc1ccc(-c2cc(C)cc(C(=O)Nc3nn[nH]n3)n2)cc1`: in test [3], the inhibition in vivo at 1 mg/kg is 65%. The compound also came in with an inhibition in vivo at 0.3 mg/kg in test [2] of 19%.
For the compound `Cc1cccc(-c2cc(C)cc(C(=O)Nc3nn[nH]n3)n2)c1`, in test [1], the inhibition in vivo at 1 mg/kg is 51%. The compound further registered an inhibition in vivo at 3 mg/kg in test [4] of 61%.
For `COc1ccccc1-c1cccc(C(=O)Nc2nn[nH]n2)n1`, in test [5], the inhibition in vivo at 10 mg/kg turned out to be 0%.
With `CCc1cc(C(=O)Nc2nn[nH]n2)nc(-c2ccccc2)c1`, in test [4], the inhibition in vivo at 3 mg/kg amounted to 53%. This compound had an inhibition in vivo at 10 mg/kg in test [5] of 85%.
Compound `Nc1ccc(-c2cccc(C(=O)Nc3nn[nH]n3)n2)cc1` displayed an inhibition in vivo at 1 mg/kg in test [1] of 62%. This compound also displayed an inhibition in vivo at 3 mg/kg in test [4] of 81%. The same compound displayed an inhibition in vivo at 0.3 mg/kg in test [2] of 11%.
For the compound `Cc1cc(C(=O)Nc2nn[nH]n2)nc(-c2ccc(N(C)C)cc2)c1`, 3 mg/kg produced 24% inhibition in vivo in test [6].
Take `Cc1cc(C(=O)Nc2nn[nH]n2)nc(-c2ccc(C(C)C)cc2)c1`: the inhibition in vivo at 1 mg/kg in test [1] came out at 34%. For the same compound, in test [4], testing at 3 mg/kg gave an inhibition in vivo of 100%.
Compound `Cc1ccc(-c2cc(CC(C)C)cc(C(=O)Nc3nn[nH]n3)n2)cc1` came in with an inhibition in vivo at 1 mg/kg in test [3] of 9%. Moreover, in test [4], 3 mg/kg produced 52% inhibition in vivo.
Turning to `CCCCc1ccc(-c2cc(OC)cc(C(=O)Nc3nn[nH]n3)n2)cc1`, in test [3], the inhibition in vivo at 1 mg/kg is 29%. The compound further registered an inhibition in vivo at 3 mg/kg in test [4] of 61%. For the same compound, the inhibition in vivo at 10 mg/kg in test [5] was 92%.
In test [3], `COc1ccc(-c2cc(OC)cc(C(=O)Nc3nn[nH]n3)n2)cc1` came in with an inhibition in vivo at 1 mg/kg of 25%. Further, the inhibition in vivo at 3 mg/kg in test [4] stood at 60%.
In turn, `CC(=O)Nc1ccc(-c2cc(C)cc(C(=O)Nc3nn[nH]n3)n2)cc1` yielded an inhibition in vivo at 3 mg/kg in test [6] of 32%.
In turn, `O=C(Nc1nn[nH]n1)c1cc(Cl)cc(-c2ccccc2)n1` had an inhibition in vivo at 1 mg/kg in test [1] of 40%.
For the compound `CCOc1cc(C(=O)Nc2nn[nH]n2)nc(-c2ccc(C)cc2)c1`, in test [1], testing at 1 mg/kg gave an inhibition in vivo of 65%. Also, in test [2], the inhibition in vivo at 0.3 mg/kg turned out to be 26%.
For `COc1cccc(-c2cc(C)cc(C(=O)Nc3nn[nH]n3)n2)c1`, the inhibition in vivo at 1 mg/kg in test [3] is 25%. The compound also registered an inhibition in vivo at 3 mg/kg in test [4] of 65%.
Consider `COc1cc(C(=O)Nc2nn[nH]n2)nc(-c2ccc(C)cc2)c1`, for which, in test [1], at 1 mg/kg the inhibition in vivo was 42%. Besides, testing at 0.3 mg/kg in test [2] gave an inhibition in vivo of 16%.
`COc1cc(C(=O)Nc2nn[nH]n2)nc(-c2ccc(C(C)C)cc2)c1`: in test [1], testing at 1 mg/kg gave an inhibition in vivo of 54%. In test [2], testing at 0.3 mg/kg gave an inhibition in vivo of 29%.
As to `COc1cc(C(=O)Nc2nn[nH]n2)nc(-c2cccc(Cl)c2)c1`, in test [4], 3 mg/kg produced 34% inhibition in vivo. The compound further returned an inhibition in vivo at 10 mg/kg in test [5] of 64%.
For `CCN(CC)c1ccc(-c2cc(C)cc(C(=O)Nc3nn[nH]n3)n2)cc1`, the inhibition in vivo at 0.3 mg/kg in test [2] is 19%.
Turning to `COc1cc(C(=O)Nc2nn[nH]n2)nc(-c2ccc(NC(C)=O)cc2)c1`, the inhibition in vivo at 1 mg/kg in test [1] was found to be 0%. Also, the inhibition in vivo at 3 mg/kg in test [6] stood at 27%. In addition, 10 mg/kg produced 100% inhibition in vivo in test [5].
With `CCc1cc(C(=O)Nc2nn[nH]n2)nc(-c2ccc(C)cc2)c1`, the inhibition in vivo at 0.3 mg/kg in test [2] amounted to 33%.
For `CCCCc1cc(C(=O)Nc2nn[nH]n2)nc(-c2ccccc2)c1`, the inhibition in vivo at 1 mg/kg in test [1] came out at 56%. Also, the inhibition in vivo at 3 mg/kg in test [4] amounted to 71%. This compound yielded an inhibition in vivo at 10 mg/kg in test [5] of 100%.
`CCCc1ccc(-c2cc(OC)cc(C(=O)Nc3nn[nH]n3)n2)cc1` came in with an inhibition in vivo at 1 mg/kg in test [1] of 73%. At 3 mg/kg the inhibition in vivo in test [4] was 93%. In addition, in test [2], the inhibition in vivo at 0.3 mg/kg was 32%.
Compound `CCCCc1cc(C(=O)Nc2nn[nH]n2)nc(-c2cccc(C)c2)c1` registered an inhibition in vivo at 1 mg/kg in test [1] of 36%. The inhibition in vivo at 3 mg/kg in test [4] is 82%. For the same compound, at 10 mg/kg the inhibition in vivo in test [5] was 100%.
As for `Cc1ccc(-c2cccc(C(=O)Nc3nn[nH]n3)n2)cc1`, the inhibition in vivo at 1 mg/kg in test [1] came out at 67%. Besides, the inhibition in vivo at 0.3 mg/kg in test [2] was 21%.

Source of the values: ChEMBL document CHEMBL1122378, “Antiallergic agents. 2. N-(1H-tetrazol-5-yl)-6-phenyl-2-pyridinecarboxamides” (1983).
